Columns and labels:
[1] = test system: Klebsiella pneumoniae; experiment: Ratio of Ki for Klebsiella pneumoniae 1534 beta-lactamase KPC-2 T237S mutant to Ki for Klebsiella pneumoniae wild type beta-lactamase KPC-2 by competitive assay
Procedure, shortened: (§1)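 Direct competition assay at steady state with purified enzyme at 10 nM. Inhibitor was varied from 5 μM to 5 mM, with nitrocefin 100 μM final as reporter substrate. 1/v0 was plotted against [I], and Ki(observed) was taken as y-intercept divided by slope. This was corrected by 1 + [S]/Km(nitrocefin).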

[2] = Inhibition of Klebsiella pneumoniae 1534 beta-lactamase KPC-2 T237A mutant by competitive assay; procedure, shortened: as §1
[3] = test system: Klebsiella pneumoniae; experiment: Ratio of Ki for Klebsiella pneumoniae 1534 beta-lactamase KPC-2 T237A mutant to Ki for wild type Klebsiella pneumoniae beta-lactamase KPC-2 by competitive assay
[4] = Inhibition of Klebsiella pneumoniae 1534 beta-lactamase KPC-2 T237S mutant by competitive assay; procedure, shortened: as §1
[5] = test system: Klebsiella pneumoniae; experiment: Activity of Klebsiella pneumoniae 1534 beta-lactamase KPC-2 T237S mutant by spectrophotometric analysis
Procedure, shortened: (§2)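 Purified KPC-2 variant enzymes (periplasmic lysate from E. coli, preparative isoelectric focusing). Hydrolysis followed by diode-array spectrophotometry in 10 mM PBS, pH 7.4, room temperature. Enzyme at 10 nM with substrate in molar excess for pseudo-first-order conditions. Vmax and Km came from a nonlinear least-squares Michaelis-Menten fit.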

[6] = test system: Klebsiella pneumoniae; experiment: Ratio of Kcat/Km for Klebsiella pneumoniae 1534 beta-lactamase KPC-2 T237A mutant by spectrophotometric analysis; procedure, shortened: as §2
[7] = test system: Klebsiella pneumoniae; experiment: Activity of Klebsiella pneumoniae 1534 beta-lactamase KPC-2 T237E mutant by spectrophotometric analysis; procedure, shortened: as §2
[8] = test system: Klebsiella pneumoniae; experiment: Ratio of Kcat/Km for Klebsiella pneumoniae 1534 beta-lactamase KPC-2 T237S mutant by spectrophotometric analysis; procedure, shortened: as §2
[9] = test system: Klebsiella pneumoniae; experiment: Ratio of Kcat/Km for Klebsiella pneumoniae 1534 beta-lactamase KPC-2 T237E mutant by spectrophotometric analysis; procedure, shortened: as §2
[10] = test system: Klebsiella pneumoniae; experiment: Selectivity index, Ratio of Kcat/Km for Klebsiella pneumoniae 1534 beta-lactamase KPC-2 T237S mutant to ratio of Kcat/Km for Klebsiella pneumoniae 1534 beta-lactamase KPC-2 by spectrophotometric analysis
Procedure, shortened: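 Kinetics used purified enzymes in 10 mM PBS, pH 7.4, room temperature, with 10 nM enzyme and substrate in excess. Km and Vmax came from a Michaelis-Menten fit. kcat/Km of the variant was compared with wild type as ΔΔG = −RT ln of the kcat/Km ratio.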

[11] = test system: Klebsiella pneumoniae; experiment: Activity of Klebsiella pneumoniae 1534 beta-lactamase KPC-2 T237A mutant by spectrophotometric analysis; procedure, shortened: as §2
[12] = substrate: CC(=O)OCC1=C(C(=O)O)N2C(=O)[C@@H](NC(=O)Cc3cccs3)[C@H]2SC1; experiment: (§3) Ratio of Kcat/Km for Klebsiella pneumoniae 1534 beta-lactamase KPC-2 by spectrophotometric analysis
Procedure, shortened: (§4)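 Purified KPC-2 was expressed in E. coli (DH10B or IPTG-induced Origami2 DE3 pLys), released by periplasmic lysis, and purified by preparative isoelectric focusing. It was assayed at 10 nM in 10 mM PBS pH 7.4 at room temperature, with substrate in molar excess for pseudo-first-order conditions. Hydrolysis was read on a diode-array spectrophotometer, and Vmax and Km came from nonlinear least-squares Michaelis-Menten fits.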

[13] = substrate: O=C(Cc1cccs1)N[C@@H]1C(=O)N2C(C(=O)O)=C(/C=C/c3ccc([N+](=O)[O-])cc3[N+](=O)[O-])CS[C@H]12; experiment: as §3; procedure, shortened: as §4
[14] = substrate: CO/N=C(\C(=O)N[C@@H]1C(=O)N2C(C(=O)O)=C(COC(C)=O)CS[C@H]12)c1csc(N)n1; experiment: as §3; procedure, shortened: as §4
[15] = substrate: CCN1CCN(C(=O)N[C@@H](C(=O)N[C@@H]2C(=O)N3[C@@H]2SC(C)(C)[C@@H]3C(=O)O)c2ccccc2)C(=O)C1=O; experiment: as §3; procedure, shortened: as §4
[16] = substrate: C[C@@H](O)[C@H]1C(=O)N2C(C(=O)O)=C(SCCNC=N)C[C@H]12; experiment: as §3; procedure, shortened: as §4
[17] = substrate: CC(=O)OCC1=C(C(=O)O)N2C(=O)[C@@H](NC(=O)Cc3cccs3)[C@H]2SC1; experiment: (§5) Activity of Klebsiella pneumoniae 1534 beta-lactamase KPC-2 by spectrophotometric analysis; procedure, shortened: as §4
[18] = substrate: O=C(Cc1cccs1)N[C@@H]1C(=O)N2C(C(=O)O)=C(/C=C/c3ccc([N+](=O)[O-])cc3[N+](=O)[O-])CS[C@H]12; experiment: as §5; procedure, shortened: as §4
[19] = substrate: CO/N=C(\C(=O)N[C@@H]1C(=O)N2C(C(=O)O)=C(COC(C)=O)CS[C@H]12)c1csc(N)n1; experiment: as §5; procedure, shortened: as §4
[20] = substrate: CCN1CCN(C(=O)N[C@@H](C(=O)N[C@@H]2C(=O)N3[C@@H]2SC(C)(C)[C@@H]3C(=O)O)c2ccccc2)C(=O)C1=O; experiment: as §5; procedure, shortened: as §4
[21] = substrate: C[C@@H](O)[C@H]1C(=O)N2C(C(=O)O)=C(SCCNC=N)C[C@H]12; experiment: as §5; procedure, shortened: as §4

For `C[C@]1(Cn2ccnn2)[C@H](C(=O)O)N2C(=O)C[C@H]2S1(=O)=O` [TAZOBACTAM], the fold change (FC) [1] was 1.7, the Ki [2] was 174 µM and the fold change (FC) [3] was 2.2. It also gave a Ki [4] of 53 µM.

Work on `O=C(Cc1cccs1)N[C@@H]1C(=O)N2C(C(=O)O)=C(/C=C/c3ccc([N+](=O)[O-])cc3[N+](=O)[O-])CS[C@H]12` yielded a Km [5] of 5 µM, a kcat [5] of 50 s⁻¹ and a kcat/Km [6] of 1.3e+07 M⁻¹ s⁻¹. It also gave a Km [7] of 167 µM, a kcat [7] of 92 s⁻¹ and a kcat/Km [8] of 1e+07 M⁻¹ s⁻¹. For the same molecule, the kcat/Km [9] was 600000 M⁻¹ s⁻¹, the fold change (FC) [10] was 2.7 and the Km [11] was 15 µM. For the same molecule, the kcat [11] was 191 s⁻¹.

B1: Carbapenem-hydrolyzing beta-lactamase KPC (Klebsiella pneumoniae), Q9F663 (protein)
chain: MSLYRRLVLLSCLSWPLAGFSATALTNLVAEPFAKLEQDFGGSIGVYAMDTGSGATVSYRAEERFPLCSSFKGFLAAAVLARSQQQAGLLDTPIRYGKNALVPWSPISEKYLTTGMTVAELSAAAVQYSDNAAANLLLKELGGPAGLTAFMRSIGDTTFRLDRWELELNSAIPGDARDTSSPRAVTESLQKLTLGSALAAPQRQQFVDWLKGNTTGNHRIRAAVPADWAVGDKTGTCGVYGTANDYAVVWPTGRAPIVLAVYTRAPNKDDKHSEAVIAAAARLALEGLGVNGQ
B1 showed a kcat/Km [12] of 3.1e+06 M⁻¹ s⁻¹, a kcat/Km [13] of 8.7e+06 M⁻¹ s⁻¹ and a kcat/Km [14] of 700000 M⁻¹ s⁻¹. For the same molecule, the kcat/Km [15] was 3.4e+06 M⁻¹ s⁻¹, the kcat/Km [16] was 1e+06 M⁻¹ s⁻¹ and the Km [17] was 14 µM. For the same molecule, the kcat [17] was 44 s⁻¹, the Km [18] was 6 µM and the kcat [18] was 52 s⁻¹. It also gave a Km [19] of 207 µM, a kcat [19] of 142 s⁻¹ and a Km [20] of 15 µM. The kcat [20] was 51 s⁻¹, the Km [21] was 19 µM and the kcat [21] was 19 s⁻¹.

Reference: ChEMBL document CHEMBL1629686, “Substrate selectivity and a novel role in inhibitor discrimination by residue 237 in the KPC-2 beta-lactamase” (Antimicrob Agents Chemother, 2010)
